Reference: ChEMBL document CHEMBL1125331, “6-Hydroxy-3-n-propyl-2,3,4,5-tetrahydro-1H-3-benzazepine and analogs: new centrally acting 5-HT1A receptor agonists” (J Med Chem, 1992)
pIC50: −log10 of the molar value.

Key:
[1] = test system: Rattus norvegicus; test: Effect evaluated in vivo on 5-HTP accumulation in limbic system at a dose 1.56 umol/kg (s.c.); type: functional
Method in brief: (§1)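 Male Sprague-Dawley rats (200–300 g) were pretreated with reserpine 5 mg/kg sc 18 h before. Test compound was given sc at 5 mL/kg in neutral solution. 5-HT synthesis rate was indexed by […] 5-HTP accumulation after decarboxylase inhibition with NSD 1015, measured by HPLC-electrochemical detection. Dose-response used 4–6 dose levels, n = 4.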

[2] = test system: Rattus norvegicus; test: Effect evaluated in vivo on 5-HTP accumulation in limbic system at a dose 25 umol/kg (s.c.); type: functional; method in brief: as §1
[3] = test system: Rattus norvegicus; test: Effect evaluated in vivo on NE synthesis in NE-rich hemispheres at a 6.25d ose uM/kg(sc); type: functional
Method in brief: (§2)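 Rats pretreated with reserpine 5 mg/kg sc 18 h before received test compound sc at 5 mL/kg in neutral solution. After decarboxylase inhibition with NSD 1015, dopa accumulation in hemispheres (mainly cortex) was measured by HPLC-electrochemical detection as an index of NE synthesis. Dose-response used 4–6 dose levels, n = 4.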

[4] = test system: Rattus norvegicus; test: Effect evaluated in vivo on 5-HTP accumulation in corpus striatum at a dose 6.25 umol/kg (s.c.); type: functional
Method in brief: (§3)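 Male Sprague-Dawley rats (200–300 g) were pretreated with reserpine 5 mg/kg sc 18 h beforehand. Test drug was given at neutral pH, 5 mL/kg. Aromatic amino acid decarboxylase was blocked with NSD 1015. 5-HTP in the dissected brain region was assayed by HPLC with electrochemical detection.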

[5] = test system: Rattus norvegicus; test: Effect evaluated in vivo on 5-HTP accumulation in corpus striatum after subcutaneous administration; type: functional; conditions: sc; method in brief: as §3
[6] = test system: Rattus norvegicus; test: Effect evaluated in vivo on NE synthesis in NE-rich hemispheres at a 0.39 dose uM/kg(sc); type: functional; method in brief: as §2
[7] = target: T1, 5-hydroxytryptamine receptor 1A (Rattus norvegicus, UniProt P19327); test: Inhibitory activity against 5-hydroxytryptamine 1A receptor in rats, using [3H]8-OH-DPAT as radioligand
T1 sequence (P19327 whole entry): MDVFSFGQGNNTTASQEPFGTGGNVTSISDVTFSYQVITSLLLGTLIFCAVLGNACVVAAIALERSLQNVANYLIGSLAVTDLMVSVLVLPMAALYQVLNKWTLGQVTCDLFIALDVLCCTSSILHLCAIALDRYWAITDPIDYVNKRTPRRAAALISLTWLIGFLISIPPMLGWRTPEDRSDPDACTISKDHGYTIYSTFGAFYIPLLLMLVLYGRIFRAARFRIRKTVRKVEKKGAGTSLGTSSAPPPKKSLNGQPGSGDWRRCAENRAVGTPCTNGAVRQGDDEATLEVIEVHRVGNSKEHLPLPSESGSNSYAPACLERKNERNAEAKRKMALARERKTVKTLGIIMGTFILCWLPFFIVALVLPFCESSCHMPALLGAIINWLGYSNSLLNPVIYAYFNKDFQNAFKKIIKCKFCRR
Method in brief: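 Rat whole-brain membranes (minus brainstem and cerebellum) in 50 mM Tris pH 8.0 with 120 mM NaCl, 4 mM CaCl2, 4 mM MgCl2 and 10 μM pargyline. Rapid filtration, then scintillation counting. Nonspecific binding defined with 10 μM 5-HT. IC50 by semi-log plot and linear regression.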

[8] = test system: Rattus norvegicus; test: Effect evaluated in vivo on 5-HTP accumulation in limbic system at a dose 6.25 umol/kg (s.c.); type: functional; method in brief: as §1
[9] = test system: Rattus norvegicus; test: Effect evaluated in vivo on NE synthesis in NE-rich hemispheres at a 1.56 dose uM/kg(sc); type: functional; method in brief: as §2
[10] = test system: Rattus norvegicus; test: Effect evaluated in vivo on 5-HTP accumulation in limbic system at a dose 0.20 umol/kg (s.c.); type: functional; method in brief: as §3
[11] = test system: Rattus norvegicus; test: Effect evaluated in vivo on 5-HTP accumulation in corpus striatum at a dose 25 umol/kg (s.c.); type: functional; method in brief: as §3
[12] = test system: Rattus norvegicus; test: Effect evaluated in vivo on NE synthesis in NE-rich hemispheres at a 0.20 dose uM/kg(sc); type: functional; method in brief: as §2
[13] = test system: Rattus norvegicus; test: Effect evaluated in vivo on 5-HTP accumulation in corpus striatum at a dose 0.20 umol/kg (s.c.); type: functional; method in brief: as §3
[14] = test system: Rattus norvegicus; test: Effect evaluated in vivo on 5-HTP accumulation in limbic system at a dose 0.39 umol/kg (s.c.); type: functional; method in brief: as §3
[15] = test system: Rattus norvegicus; test: The compound was tested in vivo for locomotor activity in rats at 25 umol/kg after subcutaneous administration; type: functional
Method in brief: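 Male Sprague-Dawley rats received reserpine 5 mg/kg sc in the neck 18 h before testing. Test compound was given sc in the neck (n = 4). Rats were placed singly in photocell motility meters immediately after dosing, and counts were accumulated over 30 min (tests 9 a.m.–1 p.m.). Gross behaviour, including 5-HT syndrome, was observed throughout.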

[16] = test system: Rattus norvegicus; test: Effect evaluated in vivo on 5-HTP accumulation in limbic system after subcutaneous administration; type: functional; conditions: sc; method in brief: as §3
[17] = target: D(2) dopamine receptor (Rattus norvegicus, UniProt P61169); test: Inhibitory activity against Dopamine receptor D2 in rats using [3H]spiperone as radioligand
Sequence of D(2) dopamine receptor (P61169 whole entry): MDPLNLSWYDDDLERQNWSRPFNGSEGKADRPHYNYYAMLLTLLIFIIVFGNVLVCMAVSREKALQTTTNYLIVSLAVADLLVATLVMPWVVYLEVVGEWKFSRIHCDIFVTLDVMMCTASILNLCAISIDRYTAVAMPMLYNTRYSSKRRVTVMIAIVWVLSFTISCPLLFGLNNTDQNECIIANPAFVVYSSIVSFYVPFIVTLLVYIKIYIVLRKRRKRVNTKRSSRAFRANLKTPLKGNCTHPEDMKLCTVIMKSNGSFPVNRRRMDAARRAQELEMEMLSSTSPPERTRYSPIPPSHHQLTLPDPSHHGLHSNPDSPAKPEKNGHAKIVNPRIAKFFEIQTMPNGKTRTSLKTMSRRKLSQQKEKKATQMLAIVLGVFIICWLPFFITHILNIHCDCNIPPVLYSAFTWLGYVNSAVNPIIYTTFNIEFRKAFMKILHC
Method in brief: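 Rat striatal membranes in 50 mM potassium phosphate buffer pH 7.4 were incubated with 0.5 nM [3H]spiperone for 10 min at 37 °C. Specific binding was defined with 10 μM 6,7-ADTN.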

[18] = test system: Rattus norvegicus; test: Effect evaluated in vivo on NE synthesis in NE-rich hemispheres after subcutaneous administration; type: functional; conditions: sc; method in brief: as §2
[19] = test system: Rattus norvegicus; test: Effect evaluated in vivo on NE synthesis in NE-rich hemispheres at a 25 dose uM/kg(sc); type: functional; method in brief: as §2
[20] = test system: Rattus norvegicus; test: Effect evaluated in vivo on 5-HTP accumulation in corpus striatum at a dose 0.39 umol/kg (s.c.); type: functional; method in brief: as §3
[21] = test system: Rattus norvegicus; test: Effect evaluated in vivo on 5-HTP accumulation in corpus striatum at a dose 12.5 umol/kg (s.c.); type: functional; method in brief: as §3
[22] = test system: Rattus norvegicus; test: Effect evaluated in vivo on 5-HTP accumulation in limbic system at a dose 3.1 umol/kg (s.c.); type: functional; method in brief: as §1
[23] = test system: Rattus norvegicus; test: Effect evaluated in vivo on 5-HTP accumulation in corpus striatum at a dose 3.1 umol/kg (s.c.); type: functional; method in brief: as §3
[24] = test system: Rattus norvegicus; test: Effect evaluated in vivo on 5-HTP accumulation in limbic system at a dose 12.5 umol/kg (s.c.); type: functional; method in brief: as §1
[25] = test system: Rattus norvegicus; test: Effect evaluated in vivo on 5-HTP accumulation in NE-rich hemispheres at a 3.1 dose uM/kg(sc); type: functional; method in brief: as §3
[26] = test system: Rattus norvegicus; test: Effect evaluated in vivo on 5-HTP accumulation in NE-rich hemispheres at a 12.5 dose uM/kg(sc); type: functional; method in brief: as §3
[27] = test system: Rattus norvegicus; test: Effect evaluated in vivo on 5-HTP accumulation in NE-rich hemispheres at a 50 dose uM/kg(sc); type: functional; method in brief: as §3
[28] = test system: Rattus norvegicus; test: Effect evaluated in vivo on 5-HTP accumulation in NE-rich hemispheres at a 0.20 dose uM/kg(sc); type: functional; method in brief: as §3
[29] = test system: Rattus norvegicus; test: Effect evaluated in vivo on 5-HTP accumulation in limbic system at a dose 0.78 umol/kg (s.c.); type: functional; method in brief: as §3
[30] = test system: Rattus norvegicus; test: Effect evaluated in vivo on 5-HTP accumulation in limbic system at a dose 50 umol/kg (s.c.); type: functional; method in brief: as §1
[31] = test system: Rattus norvegicus; test: Effect evaluated in vivo on 5-HTP accumulation in corpus striatum at a dose 50 umol/kg (s.c.); type: functional; method in brief: as §3
[32] = test system: Rattus norvegicus; test: The compound was tested in vivo for locomotor activity in rats at 0.2 umol/kg after subcutaneous administration
[33] = test system: Rattus norvegicus; test: Effect evaluated in vivo on 5-HTP accumulation in NE-rich hemispheres at a 0.78 dose uM/kg(sc); type: functional; method in brief: as §3
[34] = test system: Rattus norvegicus; test: Effect evaluated in vivo on 5-HTP accumulation in corpus striatum at a dose 0.78 umol/kg (s.c.); type: functional; method in brief: as §3
[35] = test system: Rattus norvegicus; test: Effect evaluated in vivo on 5-HTP accumulation in NE-rich hemispheres after subcutaneous administration; type: functional; conditions: sc; method in brief: as §3
[36] = test system: Rattus norvegicus; test: Effect evaluated in vivo on 5-HTP accumulation in limbic system at a dose 0.80 umol/kg (s.c.); type: functional; method in brief: as §1
[37] = test system: Rattus norvegicus; test: Effect evaluated in vivo on 5-HTP accumulation in corpus striatum at a dose 0.80 umol/kg (s.c.); type: functional; method in brief: as §3
[38] = test system: Rattus norvegicus; test: Effect evaluated in vivo on 5-HTP accumulation in NE-rich hemispheres at a 0.80 dose uM/kg(sc); type: functional; method in brief: as §3

Compound | ED50 [5] | pIC50 [7] | Control [10] | Control [13] | ED50 [16] | pIC50 [17] | Control [21] | Control [22] | Control [23] | Control [24] | Control [26] | Control [27] | Control [30] | Control [31] | Locomotor activity [32] | also measured
CCCN1CCc2cccc(O)c2CC1 | 2.2 µmol/kg | 7.09 | 117% | 125% | 1.3 µmol/kg | < 4.00 |  |  |  |  |  |  |  |  |  | Control [1]: 70%; Control [2]: 76%; Control [3]: 53%; Control [4]: 67%; Control [6]: 129%; Control [8]: 51%; Control [9]: 73%; Control [11]: 75%; Control [12]: 115%; Control [14]: 129%; Locomotor activity [15]: 102; ED50 [18]: 1.4 µmol/kg; Control [19]: 72%; Control [20]: 135%
COc1cccc2c1CCN(C)CC2 |  | 6.32 | 110% | 98% |  | 5.64 | 74% | 108% | 89% | 86% | 76% | 80% | 67% | 72% | 8 | Control [25]: 93%; Control [28]: 126%; Control [29]: 93%; Control [33]: 81%; Control [34]: 97%
CCCCN1CCc2ccc(O)cc2CC1 |  |  |  |  |  |  |  |  |  |  |  | 114% | 119% | 106% |  | 
CCN1CCc2cccc(O)c2CC1 | 6.5 µmol/kg | 6.20 |  |  | 5 µmol/kg | 4.85 | 56% | 89% | 96% | 48% | 49% | 48% | 46% | 54% | 31 | ED50 [35]: 6 µmol/kg; Control [36]: 99%; Control [37]: 100%; Control [38]: 108 µM/kg
